Test [1] has as its target Class 1 histone deacetylase (Homo sapiens, UniProt Q13547+O15379+Q92769+Q9BY41). Description: Inhibition of HDAC class 1 in human HT-29 cells using Boc-Lys-Ac as substrate incubated for 3 hrs by microplate reader assay. In kind it is cell-based.
Test [2] is described as follows: Inhibition of HDAC class 2a in human HT-29 cells using Boc-Lys-TFA as substrate incubated for 3 hrs by microplate reader assay. The conditions noted are these: HT-29, 3 h. It is filed as cell-based.
Test [3] is described as follows: Inhibition of HDAC class 2b in human HT-29 cells using Boc-Lys-Ac as substrate incubated for 3 hrs by microplate reader assay. It is filed as cell-based. The settings on record: HT-29, 3 h.
In another test the target is T1, Histone deacetylase 11 (Homo sapiens, UniProt Q96DB2).
T1 sequence (Q96DB2 whole entry): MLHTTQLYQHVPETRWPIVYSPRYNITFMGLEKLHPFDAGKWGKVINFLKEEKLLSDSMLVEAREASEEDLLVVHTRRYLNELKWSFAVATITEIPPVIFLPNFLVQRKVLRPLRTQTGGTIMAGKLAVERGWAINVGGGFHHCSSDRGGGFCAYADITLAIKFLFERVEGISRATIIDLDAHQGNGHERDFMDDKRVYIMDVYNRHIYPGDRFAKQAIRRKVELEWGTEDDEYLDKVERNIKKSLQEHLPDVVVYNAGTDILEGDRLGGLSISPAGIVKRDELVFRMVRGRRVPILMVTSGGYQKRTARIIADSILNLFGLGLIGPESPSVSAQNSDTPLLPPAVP
Description: Inhibition of recombinant human HDAC11 using fluorogenic substrate by fluorescence microplate reader assay. Summed up: (§1)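 Recombinant human HDAC isoforms were tested at 9 inhibitor dilutions in commercial fluorogenic enzyme kits, per the manufacturer's protocol. For class IIa enzymes, deacetylation of a TFA-lysine substrate lets trypsin release a fluorophore, read on a microplate reader. IC50 came from a nonlinear fit of % HDAC activity inhibition against compound concentration.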

For test [4], the target named is T2, Polyamine deacetylase HDAC10 (Homo sapiens, UniProt Q969S8).
T2 sequence (Q969S8 whole entry): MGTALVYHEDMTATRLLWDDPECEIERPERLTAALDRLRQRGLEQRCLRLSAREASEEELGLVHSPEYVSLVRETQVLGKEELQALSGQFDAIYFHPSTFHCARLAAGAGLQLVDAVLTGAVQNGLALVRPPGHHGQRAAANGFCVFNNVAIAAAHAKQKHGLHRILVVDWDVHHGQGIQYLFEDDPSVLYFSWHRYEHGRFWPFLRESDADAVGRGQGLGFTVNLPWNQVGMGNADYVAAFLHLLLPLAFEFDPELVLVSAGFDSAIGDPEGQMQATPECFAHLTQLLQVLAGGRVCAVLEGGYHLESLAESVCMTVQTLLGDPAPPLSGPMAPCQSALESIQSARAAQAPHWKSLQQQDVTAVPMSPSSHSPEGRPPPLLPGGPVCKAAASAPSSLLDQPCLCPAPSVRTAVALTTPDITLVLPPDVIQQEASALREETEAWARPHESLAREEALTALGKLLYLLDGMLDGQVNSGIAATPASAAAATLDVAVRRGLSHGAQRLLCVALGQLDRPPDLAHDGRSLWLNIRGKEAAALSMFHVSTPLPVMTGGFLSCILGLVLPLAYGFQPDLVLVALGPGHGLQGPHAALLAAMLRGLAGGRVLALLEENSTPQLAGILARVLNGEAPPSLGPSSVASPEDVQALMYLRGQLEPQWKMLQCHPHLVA
Description: Inhibition of recombinant human HDAC10 using fluorogenic substrate by fluorescence microplate reader assay. Summed up:
as §1

In a further test the target is Histone deacetylase 2 (Homo sapiens, UniProt Q92769). Description: Inhibition of recombinant human HDAC2 using fluorogenic substrate by fluorescence microplate reader assay. A digest of the protocol:
as §1

Another test deals with T3, Histone deacetylase 8 (Homo sapiens, UniProt Q9BY41).
T3 sequence (Q9BY41 whole entry): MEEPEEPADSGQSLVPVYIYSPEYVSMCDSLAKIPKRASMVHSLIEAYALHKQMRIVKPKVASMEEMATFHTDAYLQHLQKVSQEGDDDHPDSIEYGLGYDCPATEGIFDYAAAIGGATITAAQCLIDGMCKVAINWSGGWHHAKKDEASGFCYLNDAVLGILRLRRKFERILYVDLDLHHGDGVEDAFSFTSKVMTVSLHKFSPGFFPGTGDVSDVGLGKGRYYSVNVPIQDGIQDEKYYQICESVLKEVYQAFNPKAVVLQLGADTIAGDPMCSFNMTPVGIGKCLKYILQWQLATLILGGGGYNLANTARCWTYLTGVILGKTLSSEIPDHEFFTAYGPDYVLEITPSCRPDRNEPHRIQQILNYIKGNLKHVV
Description: Inhibition of recombinant human HDAC8 using fluorogenic substrate by fluorescence microplate reader assay. A digest of the protocol: as §1

The target in the next test is Histone deacetylase 9 (Homo sapiens, UniProt Q9UKV0). Kind of test: Inhibition of recombinant human HDAC9 using fluorogenic substrate by fluorescence microplate reader assay. A digest of the protocol: as §1
The target of another test is Histone deacetylase 1 (Homo sapiens, UniProt Q13547). Description: Inhibition of recombinant human HDAC1 using fluorogenic substrate by fluorescence microplate reader assay. Summed up: as §1
A further test has as its target Histone deacetylase 3 (Homo sapiens, UniProt O15379). Kind of test: Inhibition of recombinant human HDAC3 using fluorogenic substrate by fluorescence microplate reader assay. A digest of the protocol:
as §1

For the next test, the target named is Histone deacetylase 4 (Homo sapiens, UniProt P56524). Kind of test: Inhibition of recombinant human HDAC4 using fluorogenic substrate by fluorescence microplate reader assay. Summed up: as §1
A further test addresses Histone deacetylase 5 (Homo sapiens, UniProt Q9UQL6). Kind of test: Inhibition of recombinant human HDAC5 using fluorogenic substrate by fluorescence microplate reader assay. Summed up:
as §1

The target of test [5] is T4, Protein deacetylase HDAC6 (Homo sapiens, UniProt Q9UBN7).
T4 sequence (Q9UBN7 whole entry): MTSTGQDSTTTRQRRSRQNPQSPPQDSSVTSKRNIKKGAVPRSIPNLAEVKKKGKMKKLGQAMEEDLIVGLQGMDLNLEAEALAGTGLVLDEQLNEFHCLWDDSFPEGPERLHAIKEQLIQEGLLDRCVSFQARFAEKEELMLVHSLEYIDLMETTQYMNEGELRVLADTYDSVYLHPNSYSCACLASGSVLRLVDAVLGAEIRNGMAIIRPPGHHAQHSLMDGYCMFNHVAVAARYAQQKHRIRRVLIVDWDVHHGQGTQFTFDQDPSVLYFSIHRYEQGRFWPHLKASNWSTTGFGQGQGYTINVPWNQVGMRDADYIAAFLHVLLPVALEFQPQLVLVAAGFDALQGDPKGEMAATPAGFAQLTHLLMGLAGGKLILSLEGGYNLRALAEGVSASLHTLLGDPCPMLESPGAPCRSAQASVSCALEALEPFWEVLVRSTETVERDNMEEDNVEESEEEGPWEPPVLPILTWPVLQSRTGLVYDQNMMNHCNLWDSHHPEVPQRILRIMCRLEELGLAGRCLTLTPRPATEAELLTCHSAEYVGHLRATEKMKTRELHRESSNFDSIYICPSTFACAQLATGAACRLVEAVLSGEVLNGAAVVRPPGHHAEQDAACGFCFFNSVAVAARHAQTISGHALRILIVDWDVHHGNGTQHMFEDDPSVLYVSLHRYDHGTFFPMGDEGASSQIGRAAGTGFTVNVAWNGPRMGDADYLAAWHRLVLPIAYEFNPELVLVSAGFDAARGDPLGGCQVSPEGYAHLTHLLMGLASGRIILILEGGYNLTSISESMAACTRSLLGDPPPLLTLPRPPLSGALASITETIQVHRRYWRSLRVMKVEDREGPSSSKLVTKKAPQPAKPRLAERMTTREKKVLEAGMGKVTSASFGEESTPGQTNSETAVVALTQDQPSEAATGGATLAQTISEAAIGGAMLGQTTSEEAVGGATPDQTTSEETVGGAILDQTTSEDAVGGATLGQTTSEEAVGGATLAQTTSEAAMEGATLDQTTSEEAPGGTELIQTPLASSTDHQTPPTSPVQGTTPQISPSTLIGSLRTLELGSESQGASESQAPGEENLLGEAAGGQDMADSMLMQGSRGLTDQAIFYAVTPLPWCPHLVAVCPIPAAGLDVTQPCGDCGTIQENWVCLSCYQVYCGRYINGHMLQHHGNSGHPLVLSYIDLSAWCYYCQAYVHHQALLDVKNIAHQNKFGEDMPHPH
Kind of test: Inhibition of recombinant human HDAC6 using fluorogenic substrate by fluorescence microplate reader assay. Summed up: as §1

Molecules are shown by their SMILES.

Histone deacetylase 2, sequence (Q92769 whole entry): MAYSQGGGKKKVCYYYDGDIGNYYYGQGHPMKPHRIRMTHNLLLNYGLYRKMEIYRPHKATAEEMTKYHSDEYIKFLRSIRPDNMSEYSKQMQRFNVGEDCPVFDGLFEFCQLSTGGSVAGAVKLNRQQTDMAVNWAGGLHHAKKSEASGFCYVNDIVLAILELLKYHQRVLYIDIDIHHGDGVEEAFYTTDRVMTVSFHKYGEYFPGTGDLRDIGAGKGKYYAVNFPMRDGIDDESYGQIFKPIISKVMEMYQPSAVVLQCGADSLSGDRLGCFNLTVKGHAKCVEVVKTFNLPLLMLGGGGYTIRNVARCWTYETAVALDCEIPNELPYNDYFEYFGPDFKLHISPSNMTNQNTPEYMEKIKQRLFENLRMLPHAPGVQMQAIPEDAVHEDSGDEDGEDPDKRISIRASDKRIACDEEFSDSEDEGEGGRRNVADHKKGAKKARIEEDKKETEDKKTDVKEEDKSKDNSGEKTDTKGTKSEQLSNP
Histone deacetylase 1, sequence (Q13547 whole entry): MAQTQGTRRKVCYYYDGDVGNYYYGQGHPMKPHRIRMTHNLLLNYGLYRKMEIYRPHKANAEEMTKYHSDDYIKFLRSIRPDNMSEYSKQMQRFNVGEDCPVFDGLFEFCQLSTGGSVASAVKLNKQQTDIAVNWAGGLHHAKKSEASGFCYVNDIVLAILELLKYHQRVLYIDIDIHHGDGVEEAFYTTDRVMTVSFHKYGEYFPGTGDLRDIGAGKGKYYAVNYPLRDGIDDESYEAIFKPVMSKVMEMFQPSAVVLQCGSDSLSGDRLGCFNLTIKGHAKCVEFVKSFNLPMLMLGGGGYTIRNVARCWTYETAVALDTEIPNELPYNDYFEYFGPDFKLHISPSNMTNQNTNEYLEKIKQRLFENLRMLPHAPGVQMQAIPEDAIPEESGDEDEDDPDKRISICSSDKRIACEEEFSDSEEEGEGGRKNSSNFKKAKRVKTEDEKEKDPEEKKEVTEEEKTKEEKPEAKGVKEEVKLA
Histone deacetylase 3, sequence (O15379 whole entry): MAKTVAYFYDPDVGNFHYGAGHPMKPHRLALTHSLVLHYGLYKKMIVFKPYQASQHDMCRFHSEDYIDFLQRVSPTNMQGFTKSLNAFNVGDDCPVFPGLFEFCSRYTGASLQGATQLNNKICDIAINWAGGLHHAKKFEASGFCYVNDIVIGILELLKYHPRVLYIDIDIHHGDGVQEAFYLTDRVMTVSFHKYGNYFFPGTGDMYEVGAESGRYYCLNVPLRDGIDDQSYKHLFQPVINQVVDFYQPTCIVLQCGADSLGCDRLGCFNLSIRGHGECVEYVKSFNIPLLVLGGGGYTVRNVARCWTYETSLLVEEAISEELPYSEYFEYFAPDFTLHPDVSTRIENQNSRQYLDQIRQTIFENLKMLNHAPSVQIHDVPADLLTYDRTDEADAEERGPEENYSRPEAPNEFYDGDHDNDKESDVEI
Histone deacetylase 5, sequence (Q9UQL6 whole entry): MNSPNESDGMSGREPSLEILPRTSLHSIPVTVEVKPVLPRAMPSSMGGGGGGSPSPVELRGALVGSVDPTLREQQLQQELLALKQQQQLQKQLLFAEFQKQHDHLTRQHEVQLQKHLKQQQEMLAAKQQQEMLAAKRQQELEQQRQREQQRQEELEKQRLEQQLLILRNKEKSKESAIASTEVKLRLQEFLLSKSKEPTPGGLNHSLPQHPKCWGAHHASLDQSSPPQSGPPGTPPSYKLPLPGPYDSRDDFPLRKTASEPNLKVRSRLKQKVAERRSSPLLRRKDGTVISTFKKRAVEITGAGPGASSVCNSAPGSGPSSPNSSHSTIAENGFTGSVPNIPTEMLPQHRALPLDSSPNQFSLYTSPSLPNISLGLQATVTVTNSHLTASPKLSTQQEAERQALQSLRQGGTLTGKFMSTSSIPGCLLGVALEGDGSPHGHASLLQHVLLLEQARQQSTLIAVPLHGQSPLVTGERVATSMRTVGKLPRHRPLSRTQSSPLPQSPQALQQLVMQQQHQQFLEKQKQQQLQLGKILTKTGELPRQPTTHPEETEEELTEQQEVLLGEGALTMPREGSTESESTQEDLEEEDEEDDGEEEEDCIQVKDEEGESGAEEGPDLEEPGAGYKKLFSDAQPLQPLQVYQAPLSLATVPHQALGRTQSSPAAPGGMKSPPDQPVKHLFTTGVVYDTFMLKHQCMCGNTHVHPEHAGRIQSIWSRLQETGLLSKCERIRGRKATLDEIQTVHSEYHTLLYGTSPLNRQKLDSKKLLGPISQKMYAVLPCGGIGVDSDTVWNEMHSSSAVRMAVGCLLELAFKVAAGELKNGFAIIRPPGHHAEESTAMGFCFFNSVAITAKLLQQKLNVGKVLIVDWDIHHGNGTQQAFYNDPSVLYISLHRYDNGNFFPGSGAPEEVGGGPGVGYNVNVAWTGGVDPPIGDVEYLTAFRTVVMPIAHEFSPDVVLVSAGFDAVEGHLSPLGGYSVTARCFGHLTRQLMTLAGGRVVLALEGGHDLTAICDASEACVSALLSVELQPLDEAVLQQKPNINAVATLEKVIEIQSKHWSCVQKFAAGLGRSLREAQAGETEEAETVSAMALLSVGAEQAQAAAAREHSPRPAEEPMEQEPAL
Histone deacetylase 4, sequence (P56524 whole entry): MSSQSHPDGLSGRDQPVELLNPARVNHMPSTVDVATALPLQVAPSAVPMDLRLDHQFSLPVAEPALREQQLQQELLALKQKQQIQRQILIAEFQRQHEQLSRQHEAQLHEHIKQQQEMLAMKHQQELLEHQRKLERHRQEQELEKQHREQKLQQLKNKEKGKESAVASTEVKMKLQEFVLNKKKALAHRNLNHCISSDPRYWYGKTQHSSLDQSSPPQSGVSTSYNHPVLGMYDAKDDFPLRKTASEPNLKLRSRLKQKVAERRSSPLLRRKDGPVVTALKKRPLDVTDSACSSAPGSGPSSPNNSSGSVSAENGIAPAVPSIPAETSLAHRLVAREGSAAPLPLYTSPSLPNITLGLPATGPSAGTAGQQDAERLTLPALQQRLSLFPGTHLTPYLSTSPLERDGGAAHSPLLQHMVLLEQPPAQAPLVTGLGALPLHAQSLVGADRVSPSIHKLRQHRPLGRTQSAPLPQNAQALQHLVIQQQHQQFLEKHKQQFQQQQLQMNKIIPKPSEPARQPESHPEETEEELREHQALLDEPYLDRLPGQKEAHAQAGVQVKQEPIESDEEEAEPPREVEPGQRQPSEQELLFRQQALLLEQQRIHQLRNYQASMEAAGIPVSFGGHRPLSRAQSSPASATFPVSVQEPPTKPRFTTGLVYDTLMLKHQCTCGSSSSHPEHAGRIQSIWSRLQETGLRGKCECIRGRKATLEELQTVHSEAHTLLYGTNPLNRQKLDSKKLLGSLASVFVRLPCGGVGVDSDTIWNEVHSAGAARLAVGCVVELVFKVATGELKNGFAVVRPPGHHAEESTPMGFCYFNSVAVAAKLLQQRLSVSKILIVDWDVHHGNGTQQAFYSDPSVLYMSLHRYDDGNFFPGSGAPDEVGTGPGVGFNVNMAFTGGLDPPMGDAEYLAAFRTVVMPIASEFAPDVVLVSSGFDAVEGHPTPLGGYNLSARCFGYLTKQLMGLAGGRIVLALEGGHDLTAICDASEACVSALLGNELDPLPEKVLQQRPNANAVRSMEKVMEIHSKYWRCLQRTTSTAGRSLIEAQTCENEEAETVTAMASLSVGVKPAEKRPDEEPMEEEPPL
Histone deacetylase 9, sequence (Q9UKV0 whole entry): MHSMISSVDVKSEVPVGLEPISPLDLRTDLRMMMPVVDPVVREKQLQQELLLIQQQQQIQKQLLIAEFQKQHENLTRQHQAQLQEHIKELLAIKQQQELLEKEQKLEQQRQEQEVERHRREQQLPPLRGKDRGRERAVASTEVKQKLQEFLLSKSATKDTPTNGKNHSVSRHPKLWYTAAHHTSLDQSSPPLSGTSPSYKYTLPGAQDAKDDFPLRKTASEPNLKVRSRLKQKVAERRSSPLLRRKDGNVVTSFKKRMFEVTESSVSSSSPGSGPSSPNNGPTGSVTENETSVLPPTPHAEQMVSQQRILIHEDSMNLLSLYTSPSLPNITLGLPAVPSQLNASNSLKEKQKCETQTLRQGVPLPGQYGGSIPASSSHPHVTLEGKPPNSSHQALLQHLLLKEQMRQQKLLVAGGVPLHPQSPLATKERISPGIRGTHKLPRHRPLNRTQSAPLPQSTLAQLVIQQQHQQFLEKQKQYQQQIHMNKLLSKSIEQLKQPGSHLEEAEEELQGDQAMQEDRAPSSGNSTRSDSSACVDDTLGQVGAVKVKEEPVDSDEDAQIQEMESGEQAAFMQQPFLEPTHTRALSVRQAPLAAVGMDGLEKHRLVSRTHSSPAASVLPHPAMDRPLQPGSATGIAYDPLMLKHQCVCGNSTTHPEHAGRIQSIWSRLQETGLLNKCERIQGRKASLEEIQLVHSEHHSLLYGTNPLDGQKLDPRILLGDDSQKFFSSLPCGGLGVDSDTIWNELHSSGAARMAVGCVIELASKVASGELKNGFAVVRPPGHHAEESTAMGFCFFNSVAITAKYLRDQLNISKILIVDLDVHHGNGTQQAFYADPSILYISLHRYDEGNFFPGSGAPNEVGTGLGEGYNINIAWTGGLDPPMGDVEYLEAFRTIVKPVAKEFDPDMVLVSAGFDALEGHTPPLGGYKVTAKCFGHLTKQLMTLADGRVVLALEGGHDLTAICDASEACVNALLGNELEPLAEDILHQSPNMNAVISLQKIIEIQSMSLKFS

With `COC[C@@H](NC(=O)c1ccc(-c2noc(C(F)(F)F)n2)cc1)C(=O)NCc1ccc(F)cc1`, the IC50 in test [1] was over 15000 nM; in [2], 233 nM; in test [3] it was over 15000 nM.

In the case of `COC[C@@H](NC(=O)c1ccc(-c2noc(C(F)(F)F)n2)nc1)C(=O)NCc1ccccc1`, the IC50 in [1] is over 15000 nM; in [2], 1710 nM; in test [3], over 15000 nM.

Regarding `C[C@H](CN(C)Cc1ccccc1)NC(=O)c1ccc(-c2noc(C(F)(F)F)n2)cc1`, the IC50 at Histone deacetylase 11 is over 600 nM; in test [4], over 600 nM; at Histone deacetylase 2 it was over 600 nM; at Histone deacetylase 8, over 600 nM; in test [1] it was over 15000 nM; on Histone deacetylase 9, 0.9 nM. In addition, the concentration for half-maximal inhibition (IC50) on Histone deacetylase 1 is over 600 nM; in test [2], 46 nM; in [3], over 15000 nM; at Histone deacetylase 3 it was over 600 nM; on Histone deacetylase 4 it was 0.08 nM; at Histone deacetylase 5 it was 1.2 nM. For the same molecule, the IC50 in [5] is over 600 nM.

With `CN(Cc1ccccc1)C(=O)C(C)(C)CNC(=O)c1cccc(-c2noc(C(F)(F)F)n2)c1`, the IC50 in [1], in test [2] and in test [3] was over 50000 nM in each case.

`CN(Cc1ccccc1)C(=O)C(C)(C)CNC(=O)c1ccc(-c2noc(C(F)(F)F)n2)cc1`: the IC50 in [1] is over 15000 nM; in test [2] it was 933 nM; in [3], over 15000 nM.

For `CN(Cc1ccccc1)C(=O)CCNC(=O)c1cccc(-c2noc(C(F)(F)F)n2)c1`, the IC50 in [1], in test [2] and in test [3] was over 50000 nM in each case.

Consider `C[C@@H](NC(=O)c1ccc(-c2noc(C(F)(F)F)n2)cc1)C(=O)NCc1ccccc1`, for which the IC50 is over 15000 nM in [1], 953 nM in test [2] and over 15000 nM in test [3].

For `CC(C)(CNC(=O)c1ccc(-c2noc(C(F)(F)F)n2)cc1)c1coc(-c2ccccc2)n1`, the IC50 in test [1] was over 15000 nM; in [2] it was over 5000 nM; in test [3], over 15000 nM.

As for `C[C@H](CN(C)Cc1ccccc1)NC(=O)c1ccc(-c2noc(C(F)(F)Cl)n2)cc1`, the IC50 in test [1], in test [2] and in test [3] was over 2000 nM throughout.

Regarding `COC[C@@H](NC(=O)c1ccc(-c2noc(C(F)(F)F)n2)cc1)C(=O)NCc1ccccc1`, the IC50 in [1] is over 15000 nM; in [2] it was 537 nM; in test [3], over 15000 nM.

In the case of `CN(Cc1ccccc1)C(=O)CCNC(=O)c1ccc(-c2noc(C(F)(F)F)n2)cc1`, the IC50 in test [1] is over 15000 nM; in test [2], 905 nM; in test [3] it was over 15000 nM.

Regarding `C[C@H](CN(C)Cc1ccccc1)NC(=O)c1cccc(-c2noc(C(F)(F)F)n2)c1`, the IC50 in test [1], in test [2] and in [3] was over 50000 nM throughout.

Consider `CC(C)(CNC(=O)c1ccc(-c2noc(C(F)(F)F)n2)cc1)C(=O)NCc1ccccc1`, for which the IC50 was over 15000 nM in test [1], 768 nM in test [2] and over 15000 nM in [3].

Turning to `CC(CN(C)Cc1ccccc1)NC(=O)c1ccc(-c2noc(C(F)(F)F)n2)cc1` (stereo unspecified), the IC50 was over 50000 nM in [1], 395 nM in test [2] and over 50000 nM in test [3].

Turning to `C[C@H](CN(C)Cc1ccccc1)NC(=O)c1ccc(-c2noc(C(F)(F)Br)n2)cc1`, the IC50 in test [1], in test [2] and in test [3] was over 5000 nM throughout.

On to `C[C@H](CN(C)Cc1ccc(F)cc1)NC(=O)c1ccc(-c2noc(C(F)(F)F)n2)cc1`, for which the IC50 in [1] was over 15000 nM; in test [2], 59 nM; in test [3] it was over 15000 nM.

For the molecule `C[C@H](CN(C)Cc1ccccc1)NC(=O)c1ccc(-c2noc(C(F)(F)F)n2)nc1`, the IC50 was over 50000 nM in test [1], 147 nM in [2] and over 50000 nM in test [3].

The values are drawn from ChEMBL document CHEMBL5154665, “Design, synthesis, biochemical evaluation, radiolabeling and in vivo imaging with high affinity class-IIa histone deacetylase inhibitor for molecular imaging and targeted therapy” (Eur J Med Chem, 2022).
